Source: ChEMBL document CHEMBL3286129, “Optimization of peptidomimetic boronates bearing a P3 bicyclic scaffold as proteasome inhibitors” (Eur J Med Chem, 2014)
Activity calls are given as the source filed them. The calls are words filed in the database; no cut-off is given here.

Tests used:
NCI-H522 = experiment: Growth inhibition of human NCI-H522 cells; type: functional
HT-29 = experiment: Growth inhibition of human HT-29 cells; type: functional
Malme-3M = experiment: Growth inhibition of human MALME-3M cells; type: functional
COLO 205 = experiment: Growth inhibition of human COLO205 cells; type: functional
[1] = molecular target: Proteasome Macropain subunit (Homo sapiens) (UniProt P49721); experiment: Inhibition of trypsin-like activity of 20S proteasome in human erythrocytes using Boc-Leu-Arg-Arg-AMC as substrate by fluorescence assay; type: cell-based
Chain of Proteasome Macropain subunit (Homo sapiens) (P49721 whole entry): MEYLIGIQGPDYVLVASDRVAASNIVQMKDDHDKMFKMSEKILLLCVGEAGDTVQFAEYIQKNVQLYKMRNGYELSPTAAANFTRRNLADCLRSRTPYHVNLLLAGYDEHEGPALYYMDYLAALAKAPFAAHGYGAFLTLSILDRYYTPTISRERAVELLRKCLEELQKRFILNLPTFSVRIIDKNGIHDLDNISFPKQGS
In short: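 Human 20S proteasome 0.0025 mg/mL at 30 °C in 50 mM Tris pH 7.4, 50 mM NaCl, 0.5 mM EDTA, 0.03% SDS, 7.5% DMSO. Varied inhibitor concentrations; AMC release monitored continuously for 10 min, ex 380/em 460 nm. Ki derived from progress-curve IC50 fit.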

[2] = Growth inhibition of human SF295 cells; type: functional; conditions: SF-295
Chymotrypsinogen A = Chymotrypsinogen A (Bos taurus, UniProt P00766); experiment: Inhibition of bovine pancreatic alpha-chymotrypsin using Suc-Leu-Leu-Val-Tyr-AMC as substrate by fluorescence assay; conditions: read-out: Ki
In short: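 Enzyme incubated at 20 °C in 50 mM Tris pH 8.0, 100 mM NaCl, 5 mM EDTA, 7.5% DMSO with varied inhibitor concentrations. Substrate hydrolysis followed for 10 min. Ki from progress curves; mean of three determinations.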

ACHN = experiment: Growth inhibition of human ACHN cells; type: functional
SK-MEL-5 = experiment: Growth inhibition of human SK-MEL-5 cells; type: functional
[3] = Growth inhibition of human UO31 cells; type: functional; conditions: UO-31
[4] = Growth inhibition of human OVCAR8 cells; type: functional
[5] = Cytotoxicity against human renal cancer cells assessed as cell growth at 10 uM relative to control; type: functional; conditions: Cancer cell lines, read-out: Activity
In short: (§1)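 Single-concentration screen against a panel of human cancer cell lines. Each value is the mean percent growth across the cell lines of that tumour subpanel.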

IGROV-1 = experiment: Growth inhibition of human IGROV1 cells; type: functional
[6] = Growth inhibition of human OVCAR4 cells; type: functional
DU-145 = experiment: Growth inhibition of human DU145 cells; type: functional
SF-268 = experiment: Growth inhibition of human SF268 cells; type: functional
SN12C = experiment: Growth inhibition of human SN12C cells; type: functional
[7] = Growth inhibition of human LOXIMVI cells; type: functional; conditions: LOX IMVI
NCI-H322M = experiment: Growth inhibition of human NCI-H322M cells; type: functional
[8] = molecular target: T1, Proteasome Macropain subunit MB1 (Homo sapiens, UniProt P28074); experiment: Inhibition of chymotrypsin-like activity of 20S proteasome in human erythrocytes using Suc-Leu-Leu-Val-Tyr-AMC as substrate by fluorescence assay; conditions: read-out: Ki
T1 sequence (P28074 whole entry): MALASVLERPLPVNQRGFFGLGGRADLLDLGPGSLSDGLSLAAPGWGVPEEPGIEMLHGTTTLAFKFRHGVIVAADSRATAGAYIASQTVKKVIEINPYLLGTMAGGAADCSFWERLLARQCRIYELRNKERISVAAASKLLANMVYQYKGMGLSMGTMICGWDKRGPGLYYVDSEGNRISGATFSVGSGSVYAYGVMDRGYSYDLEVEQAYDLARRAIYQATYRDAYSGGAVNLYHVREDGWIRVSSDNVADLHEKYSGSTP

[9] = Growth inhibition of human Hs 578T cells; type: functional
[10] = Cytotoxicity against human leukemia cells assessed as cell growth at 10 uM relative to control; type: functional; conditions: read-out: Activity; in short: as §1
MDA-MB-435 = experiment: Growth inhibition of human MDA-MB-435 cells; type: functional
[11] = Growth inhibition of human MOLT4 cells; type: functional
[12] = Cytotoxicity against human CNSC cells assessed as cell growth at 10 uM relative to control; type: functional; conditions: read-out: Activity; in short: as §1
MDA-MB-231 = experiment: Growth inhibition of human MDA-MB-231 cells; type: functional
NCI-H226 = experiment: Growth inhibition of human NCI-H226 cells; type: functional
SNB-19 = experiment: Growth inhibition of human SNB19 cells; type: functional
SR = experiment: Growth inhibition of human SR cells; type: functional
SK-OV-3 = experiment: Growth inhibition of human SKOV3 cells; type: functional
MCF7 = experiment: Growth inhibition of human MCF7 cells; type: functional
[13] = Growth inhibition of human HOP92 cells; type: functional
[14] = Growth inhibition of human RXF393 cells; type: functional
[15] = Cytotoxicity against human breast cancer cells assessed as cell growth at 10 uM relative to control; type: functional; conditions: Cancer cell lines, read-out: Activity; in short: as §1
HOP-62 = experiment: Growth inhibition of human HOP62 cells; type: functional
[16] = Growth inhibition of human SF539 cells; type: functional
[17] = read-out: LC50 (the source's name)

In the case of `CC(C)C[C@H](NC(=O)CCn1ccc2ccc(Br)cc2c1=O)B(O)O`, the GI50 (NCI-H522) is reported as 0.3 µM, the LC50 (NCI-H522) is reported as > 100 µM and the TGI (NCI-H522) is reported as 2.25 µM. For the same compound, the GI50 (HT-29) was 0.45 µM, the LC50 (HT-29) was > 100 µM and the TGI (HT-29) was > 100 µM. For the same compound, the GI50 (Malme-3M) was 0.68 µM, the TGI (Malme-3M) was 7.95 µM and the CC50 (Malme-3M; [17]) was > 100 µM. The GI50 (COLO 205) was 0.85 µM, the TGI (COLO 205) was > 100 µM and the CC50 (COLO 205; [17]) was > 100 µM. For the same compound, the inhibition [1] was “inactive”, the GI50 [2] was 0.58 µM and the LC50 [2] was 75.5 µM. The TGI [2] was 4.51 µM, the Ki (Chymotrypsinogen A) was 23.7 µM and the GI50 (ACHN) was 0.41 µM. The TGI (ACHN) was > 100 µM, the CC50 (ACHN; [17]) was > 100 µM and the GI50 (SK-MEL-5) was 0.37 µM. The LC50 (concentration killing 50% of cells) (SK-MEL-5) was 82.5 µM, the TGI (SK-MEL-5) was 3.11 µM and the GI50 [3] was 0.98 µM. For the same compound, the LC50 [3] was > 100 µM, the TGI [3] was 15.4 µM and the GI50 ([4]; OVCAR-8) was 3.64 µM. For the same compound, the TGI ([4]; OVCAR-8) was > 100 µM, the CC50 ([4]; OVCAR-8, read-out: LC50 (the source's name)) was > 100 µM and the growth at 10 µM [5] was -4%. For the same compound, the GI50 (IGROV-1) was 5.1 µM, the LC50 (IGROV-1) was > 100 µM and the TGI (IGROV-1) was > 100 µM. The GI50 ([6]; OVCAR-4) was 2.06 µM, the TGI ([6]; OVCAR-4) was > 100 µM and the CC50 ([6]; OVCAR-4, read-out: LC50 (the source's name)) was > 100 µM. The GI50 (DU-145) was 0.71 µM, the TGI (DU-145) was > 100 µM and the CC50 (DU-145; [17]) was > 100 µM. For the same compound, the GI50 (SF-268) was 0.7 µM, the LC50 (SF-268) was > 100 µM and the TGI (SF-268) was 3.85 µM. For the same compound, the GI50 (SN12C) was 1.5 µM, the TGI (SN12C) was 11.5 µM and the CC50 (SN12C; [17]) was > 100 µM. For the same compound, the GI50 [7] was 0.22 µM, the TGI [7] was 0.61 µM and the GI50 (NCI-H322M) was > 100 µM. The TGI (NCI-H322M) was > 100 µM, the CC50 (NCI-H322M; [17]) was > 100 µM and the Ki [8] was 0.06 µM. For the same compound, the GI50 [9] was 0.43 µM, the TGI [9] was 6.2 µM and the CC50 [9, 17] was > 100 µM. It also gave a growth at 10 µM [10] of 0.02%, a GI50 (MDA-MB-435) of 0.18 µM and a TGI (MDA-MB-435) of 0.37 µM. The CC50 (MDA-MB-435; [17]) was 0.78 µM, the GI50 ([11]; MOLT-4) was 0.31 µM and the TGI ([11]; MOLT-4) was > 100 µM. For the same compound, the CC50 ([11]; MOLT-4, read-out: LC50 (the source's name)) was > 100 µM, the growth at 10 µM [12] was 6.51% and the GI50 (MDA-MB-231) was 1.2 µM. For the same compound, the TGI (MDA-MB-231) was 12.2 µM, the CC50 (MDA-MB-231; [17]) was > 100 µM and the GI50 (NCI-H226) was 0.19 µM. It also gave a TGI (NCI-H226) of 0.42 µM, a CC50 (NCI-H226; [17]) of 0.95 µM and a GI50 (SNB-19) of 0.96 µM. The TGI (SNB-19) was > 100 µM, the CC50 (SNB-19; [17]) was > 100 µM and the GI50 (SR) was 0.26 µM. For the same compound, the TGI (SR) was 11.6 µM, the CC50 (SR; [17]) was > 100 µM and the GI50 (SK-OV-3) was 2.36 µM. The LC50 (SK-OV-3) was > 100 µM, the TGI (SK-OV-3) was 71.5 µM and the GI50 (MCF7) was 0.39 µM. For the same compound, the TGI (MCF7) was > 100 µM, the CC50 (MCF7; [17]) was > 100 µM and the GI50 ([13]; HOP-92) was 1.34 µM. The TGI ([13]; HOP-92) was 5.61 µM, the CC50 ([13]; HOP-92, read-out: LC50 (the source's name)) was > 100 µM and the GI50 ([14]; RXF 393) was 0.28 µM. The TGI ([14]; RXF 393) was 0.88 µM, the CC50 ([14]; RXF 393, read-out: LC50 (the source's name)) was 5.39 µM and the growth at 10 µM [15] was 2.31%. The GI50 (HOP-62) was 2.63 µM, the TGI (HOP-62) was 9.29 µM and the CC50 (HOP-62; [17]) was > 100 µM. For the same compound, the GI50 ([16]; SF-539) was 0.21 µM, the TGI ([16]; SF-539) was 0.6 µM and the CC50 ([16]; SF-539, read-out: LC50 (the source's name)) was > 100 µM.
